# Data published in ChEMBL document CHEMBL4145607, “Tamarixetin Exhibits Anti-inflammatory Activity and Prevents Bacterial Sepsis by Increasing IL-10 Production” (J Nat Prod, 2018).
# Activity calls are given as the source filed them. No cut-off for these calls is given here.
# Tests used:
# [1] = tested on: Mus musculus; assay: Antiseptic activity in Balb/c mouse model of Escherichia coli K1 infection-induced sepsis assessed as reduction in bacterial count in liver at 1 mg/kg, ip pretreated for 1 hr followed by Escherichia coli K1 infection measured after 12 hrs; assay type: functional, organism-based
# Summary of the method: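 Pretreatment was 1 mg·kg−1 i.p. 1 h before i.p. E. coli K1 (1 × 10^6 CFU per mouse) in BALB/c mice. At 12 h, lungs, liver and kidneys were homogenized in PBS and diluted 1:1000. 10 μL was plated on LB agar, incubated 24 h at 37 °C, and colonies counted.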
# [2] = tested on: BMDC; assay: Inhibition of Escherichia coli K1 infection-induced immune response in C57BL/6 mouse BMDC assessed as increase in IL10 secretion at 25 uM pretreated for 30 mins followed by Escherichia coli K1 infection for 6 hrs by ELISA; assay type: functional, cell-based
# Summary of the method: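 BMDCs from C57BL/6 mice were given 25 μM compound and E. coli K1, […]. Timing was: compound 30 min before a 6 h infection; cotreatment for 6 h; or compound for 30–120 min with 6 h infection. Supernatant cytokines (TNF-α, IL-6, IL-10, IL-12p70) were measured by ELISA. At least three experiments in triplicate.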
# [3] = tested on: BMDC; assay: Cytotoxicity against C57BL/6 mouse BMDC assessed as effect on cell viability up to 100 uM after 24 hrs by luminescence assay; assay type: cell-based
# Summary of the method: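 BMDCs came from C57BL/6 marrow cultured 7 days with 10 ng·mL−1 GM-CSF. Cells at 1 × 10^4 per well were incubated 24 h with 6.25–200 μM compound, with DMSO and H2O2 controls. Viability was read as ATP by luminescence. Means ± SEM.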
# [4] = tested on: BMDC; assay: Increase in microRNA155 expression in LPS-induced C57BL/6 mouse BMDC at 25 uM pretreated for 30 mins followed by LPS-challenge measured after 6 hrs by qRT-PCR analysis; assay type: functional, cell-based
# Summary of the method: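 Total RNA was extracted from BMDCs with TRIzol and reverse transcribed. miR-146a, miR-155 and miR-187 were quantified by real-time qPCR with gene-specific primers.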
# [5] = biological target: T1, Toll-like receptor 4 (Mus musculus) (UniProt Q9QUK6); assay: Inhibition of LPS-induced TLR4 activation in C57BL/6 mouse BMDC assessed as reduction in JNK1 phosphorylation at 25 uM pretreated for 30 mins followed by LPS-challenge measured after 15 to 90 mins by Western blot analysis; assay type: cell-based
# T1 sequence (whole entry): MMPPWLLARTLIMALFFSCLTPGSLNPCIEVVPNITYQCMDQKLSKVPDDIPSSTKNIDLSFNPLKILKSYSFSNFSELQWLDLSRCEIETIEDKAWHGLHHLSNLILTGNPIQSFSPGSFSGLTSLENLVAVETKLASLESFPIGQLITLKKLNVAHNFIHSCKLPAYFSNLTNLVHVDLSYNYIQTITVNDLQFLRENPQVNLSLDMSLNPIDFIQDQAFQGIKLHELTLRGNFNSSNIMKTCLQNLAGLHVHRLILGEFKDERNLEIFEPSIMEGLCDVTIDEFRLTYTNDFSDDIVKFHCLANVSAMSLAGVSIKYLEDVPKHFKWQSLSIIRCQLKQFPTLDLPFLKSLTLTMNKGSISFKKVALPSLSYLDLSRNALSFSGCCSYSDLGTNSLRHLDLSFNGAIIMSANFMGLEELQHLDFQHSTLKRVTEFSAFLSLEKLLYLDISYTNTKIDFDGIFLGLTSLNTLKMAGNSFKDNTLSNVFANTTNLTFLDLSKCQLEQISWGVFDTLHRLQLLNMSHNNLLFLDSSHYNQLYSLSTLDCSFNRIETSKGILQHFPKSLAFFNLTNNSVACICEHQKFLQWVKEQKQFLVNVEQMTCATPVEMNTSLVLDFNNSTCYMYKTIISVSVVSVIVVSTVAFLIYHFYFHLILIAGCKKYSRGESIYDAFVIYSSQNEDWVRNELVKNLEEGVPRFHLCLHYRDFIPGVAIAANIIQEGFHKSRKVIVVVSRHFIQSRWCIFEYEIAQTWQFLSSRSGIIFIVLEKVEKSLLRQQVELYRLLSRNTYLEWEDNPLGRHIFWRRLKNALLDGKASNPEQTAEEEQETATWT
# Summary of the method: (§1)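 BMDCs were pretreated 30 min with 25 μM compound, then stimulated with LPS 50 ng·mL−1 for the indicated times. Lysates (25 μg protein) were run on 10% SDS-PAGE and immunoblotted for phospho/total ERK, JNK, p38 and Akt, plus COX-2, IκBα and α-tubulin, with ECL detection. Representative of three experiments.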
# [6] = tested on: Mus musculus; assay: Antiinflammatory activity in Balb/c mouse model of LPS-induced endotoxemia assessed as reduction in serum AST level at 1 mg/kg, ip pretreated for 1 hr followed by LPS-challenge measured after 12 hrs by ELISA; assay type: functional, organism-based
# Summary of the method: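 In BALB/c mice, 1 mg·kg−1 i.p. was given 1 h before LPS 10 mg·kg−1 i.p. After 12 h, serum AST, ALT and BUN were measured by ELISA. Means ± SEM.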
# [7] = tested on: BMDC; assay: Inhibition of LPS-induced immune response in C57BL/6 mouse BMDC assessed as reduction in TNFalpha secretion up to 25 uM pretreated for 30 mins followed by LPS-challenge measured after 6 hrs by ELISA; assay type: functional, cell-based
# Summary of the method: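 Mouse BMDCs (female C57BL/6 bone marrow, GM-CSF-derived, ≥90% CD11c+ on day 7) pretreated 30 min with graded compound concentrations, then stimulated with LPS 50 ng/mL for 6 h. Supernatant TNF-α, IL-6, IL-10 and IL-12p70 quantified by sandwich ELISA. Mean ± SEM vs LPS-only cells; experiments repeated at least three times.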
# [8] = biological target: T1, Toll-like receptor 4 (Mus musculus); assay: Inhibition of LPS-induced TLR4 activation in C57BL/6 mouse BMDC assessed as reduction in IkappaBalpha degradation at 25 uM pretreated for 30 mins followed by LPS-challenge measured after 15 to 90 mins by Western blot analysis; assay type: cell-based; summary of the method: as §1
# [9] = tested on: BMDC; assay: Inhibition of LPS-induced immune response in C57BL/6 mouse BMDC assessed as reduction in TNFalpha secretion at 25 uM treated 6 hrs post LPS-challenge measured after 30 mins by ELISA; assay type: functional, cell-based
# Summary of the method: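 Bone marrow DCs from 6-week-old female C57BL/6 mice, RBC-lysed, cultured in RPMI-1640/10% FBS with 10 ng/mL rmGM-CSF, 37 °C, 5% CO2. Cells given LPS 50 ng/mL for 6 h, then 25 μM compound added for 30, 60, 90 or 120 min. Supernatant TNF-α, IL-6, IL-10, IL-12p70 measured by sandwich ELISA. Mean ± SEM, compared with LPS-only DCs.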
# [10] = tested on: Mus musculus; assay: Antiinflammatory activity in Balb/c mouse model of LPS-induced endotoxemia assessed as increase in IL10 producing dendritic cells in splenocyte at 1 mg/kg, ip pretreated for 1 hr followed by LPS-challenge measured after 12 hrs by flow cytometric analysis; assay type: functional, organism-based
# [11] = biological target: T1, Toll-like receptor 4 (Mus musculus); assay: Inhibition of LPS-induced TLR4 activation in C57BL/6 mouse BMDC assessed as reduction in Akt phosphorylation at 25 uM pretreated for 30 mins followed by LPS-challenge measured after 15 to 90 mins by Western blot analysis; assay type: cell-based; summary of the method: as §1
smiles,measurement,setting,value
COc1ccc(-c2oc3cc(O)cc(O)c3c(=O)c2O)cc1O [TAMARIXETIN],Activity,[1],Active
same,inhibition,[2],Active
same,Activity,[3],Non-Toxic
same,Activity,[4],Active
same,inhibition,[5],Active
same,Activity,[6],Active
same,inhibition,[7],Active
same,inhibition,[8],Active
same,inhibition,[9],Active
same,Activity,[10],Active
same,inhibition,[11],Active
